# The source made the active and inactive calls. The rule behind the calls is not given here.
# Key:
# [1] = Cytotoxicity against HEK293 cells assessed as cell growth inhibition measured after 72 hrs by resazurin dye based fluorescence assay relative to IC50; type: toxicity; details: human
# In short: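 HEK293 cells grown in DMEM with 10% FBS and exposed to compound for 72 h at 37 °C, 5% CO2. Medium was then replaced with 44 μM resazurin, incubated 5–6 h more, and fluorescence read at 530/595 nm. Top concentration 80 μM. Curves were duplicate, 11-point dose response.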
# [2] = Selectivity index, ratio of IC50 for HEK293 cells to IC50 for antiplasmodial activity against ring stage chloroquine-sensitive Plasmodium falciparum 3D7; type: toxicity, cell-based; details: human, read-out: Ratio IC50
# In short: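 SI is HEK293 IC50 divided by P. falciparum 3D7 IC50. Parasites were sorbitol-synchronized twice, and rings were exposed 72 h at 37 °C (90% N2, 5% CO2, 5% O2), then DAPI-stained and imaged confocally. […] Where no accurate HEK293 IC50 was obtained, a relative IC50 or the top concentration was used and SI reported as a bound.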
# DNA [3] = assay: Binding affinity to 5'-CGCATATATGCG-3' DNA (unknown origin) assessed as bound as monomer [DS + 1 M] in charge states 5- at 100 uM by native mass spectrometry; type: nucleic-acid assay
# In short: (§1)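 Final sample: 9 μM DNA, 100 μM KCl, 100 μM S-MGB, 1% DMSO in 150 mM ammonium acetate pH 7. DNA with 1% DMSO and no ligand served as control. Sprayed in negative mode at 1.0–1.2 kV. Free, monomer- and dimer-bound DS species were read by charge state.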
# DNA [4] = assay: Binding affinity to 5'-CGCATATATGCG-3' DNA (unknown origin) assessed as bound as dimer [DS + 2 M] in charge states 5- and 4- at 100 uM by native mass spectrometry; type: nucleic-acid assay; in short: as §1
# DNA [5] = assay: Binding affinity to 5'-CGCATATATGCG-3' DNA (unknown origin) assessed as appearance of small m/z peak corresponding to free ds DNA oligo at 100 uM by native mass spectrometry; type: nucleic-acid assay; in short: as §1
# [6] = Selectivity ratio of IC50 for antiplasmodial activity against ring stage chloroquine-resistant Plasmodium falciparum Dd2 to IC50 for antiplasmodial activity against ring stage chloroquine-sensitive Plasmodium falciparum 3D7; type: functional
# In short: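 Ring-stage P. falciparum Dd2 and 3D7, twice sorbitol-synchronised, in RPMI-1640 with 25 mM HEPES, 5% human AB serum, Albumax II, hypoxanthine. Exposed 72 h at 37 °C (90% N2/5% CO2/5% O2), 11-point dose response. DAPI stain, confocal imaging, % inhibition against in-plate controls, four-parameter IC50. Two independent duplicate runs. Ratio is Dd2 IC50/3D7 IC50.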
Structure (SMILES),IC50 at 72 h [1],other results
COc1cccc(/C=C/c2ccc(C(=O)Nc3cc(C(=O)Nc4cc(C(=O)NCCN(C)C)n(C)c4)n(C)c3)cc2)c1,20 µM,–
Cn1cc(NC(=O)c2cc(NC(=O)c3ccc(/C=C/c4cccc(F)c4)cc3)cn2C)cc1C(=O)NCCC(=N)N,40 µM,–
Cn1cc(NC(=O)c2cc(NC(=O)c3ccc(NC(=O)c4ccc(F)cc4)cc3)cn2C)cc1C(=O)NCCC(=N)N,35 µM,–
Cn1cc(NC(=O)c2cc(NC(=O)c3ccc(/C=C/c4ccncc4)cc3)cn2C)cc1C(=O)NCCC(=N)N,40 µM,selectivity ratio [2]: > 613; Activity (DNA [3]): inactive; Activity (DNA [4]): Active
CN(C)CCCNC(=O)c1cc(NC(=O)c2cc(NC(=O)c3cc(NC(=N)c4cc5ccccc5cn4)cn3C)cn2C)cn1C,21 µM,–
COc1cccc(/C=C/c2ccc(C(=O)Nc3cc(C(=O)Nc4cc(C(=O)NCCCN(C)C)n(C)c4)n(C)c3)cc2)c1,35 µM,selectivity ratio [2]: > 195
Cn1cc(NC(=O)c2cc(NC(=O)c3ccc(/C=C/c4ccc(C(F)(F)F)cc4)cc3)cn2C)cc1C(=O)NCCN1CCOCC1,40 µM,–
Cn1cc(NC(=O)c2cc(NC(=O)c3ccc(/C=C/C(=O)Nc4ccccc4O)cc3)cn2C)cc1C(=O)NCCC(=N)N,40 µM,–
Cn1cc(NC(=O)c2cc(NC(=O)c3ccc(/C=C/c4ccc5ccccc5c4)cc3)cn2C)cc1C(=O)NCCC(=N)N,80 µM,selectivity ratio [2]: > 265; Activity (DNA [3]): Active; Activity (DNA [5]): Active; Activity (DNA [4]): Active
CC(C)CCc1sc(NC(=O)c2cc(NC(=O)c3cc(NC(=O)c4cccc(F)c4)cn3C)cn2C)nc1C(=O)NCCCN(C)C,40 µM,–
Cn1cc(NC(=O)c2cc(NC(=O)c3ccc(/C=C/c4ccc(F)cc4)cc3)cn2C)cc1C(=O)NCCC(=N)N,40 µM,–
Cn1cc(NC(=O)c2cc(NC(=O)c3ccc(/C=C/c4ccc5nsnc5c4)cc3)cn2C)cc1C(=O)NCCN1CCOCC1,11 µM,–
COc1cccc(/C=C/c2ccc(C(=O)Nc3cc(C(=O)Nc4cc(C(=O)NCCC(=N)N)n(C)c4)n(C)c3)cn2)c1,45 µM,selectivity ratio [2]: > 336; Activity (DNA [3]): inactive; Activity (DNA [4]): Active
COc1ccc(/C=C/c2ccc(C(=O)Nc3cc(C(=O)Nc4cc(C(=O)NCCC(=N)N)n(C)c4)n(C)c3)cc2)cc1.O=C(O)C(F)(F)F,40 µM,Ratio IC50 [6]: 1.4
CCc1nc(N)nc(N)c1-c1ccc(Cl)cc1 [PYRIMETHAMINE],–,Ratio IC50 [6]: >29740
CC(C)CCn1cc(NC(=O)c2cc(NC(=O)c3cc(NC(=N)c4cc5ccccc5cn4)cn3C)cn2C)cc1C(=O)NCCCN(C)C,40 µM,–
Cn1cc(NC(=O)c2cc(NC(=O)c3ccc(NC(=O)c4cccc(F)c4)cc3)cn2C)cc1C(=O)NCCC(=N)N,40 µM,–

# From ChEMBL document CHEMBL6114936, “S-MGBs bearing amidine tail groups are potent, selective antiplasmodial agents” (RSC Med Chem, 2025)
